From ChEMBL document CHEMBL1153988 (J Med Chem, 2009)
Active and inactive are the calls of the source. No cut-off for these calls is given here.

Experiments:
[1] = test system: Mus musculus; experiment: Neurotoxicity in CF1 albino mouse at 30 mg/kg, ip after 0.5 hrs; assay type: toxicity, organism-based; parameters: dose 30 mg/kg, route intraperitoneal; settings: in vivo
Method in brief: (§1)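 Male CF no. 1 albino mice (18-25 g) received a single ip dose as a suspension in 0.5% methylcellulose. The read-out was the number of animals showing neurotoxicity (minimal motor impairment) over the number tested.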

[2] = test system: Rattus norvegicus; experiment: Anticonvulsant activity in albino Sprague-Dawley rat assessed as protection against scMet-induced seizures at 50 mg/kg, po after 30 mins; assay type: functional
Method in brief: (§2)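 Male Sprague-Dawley albino rats (100-150 g) were given the compound orally as a suspension in 0.5% methylcellulose. Seizures were induced by subcutaneous pentylenetetrazol, dissolved in 0.9% saline as a 2.82% solution. The read-out was animals protected over animals tested.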

[3] = test system: Mus musculus; experiment: Anticonvulsant activity in CF1 albino mouse assessed as protection against scMet-induced seizures at 300 mg/kg, ip after 4 hrs; assay type: functional, organism-based; parameters: dose 300 mg/kg
Method in brief: (§3)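 Adult male CF no. 1 albino mice (18-25 g) dosed intraperitoneally with compound suspended in 0.5% methylcellulose (0.01 mL/g). Convulsant challenge given subcutaneously as a 0.85% pentylenetetrazol solution in 0.9% saline. Read-out is animals protected over animals tested, with neurotoxicity scored in parallel.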

[4] = test system: Mus musculus; experiment: Anticonvulsant activity in CF1 albino mouse assessed as protection against maximal electroshock-induced seizures at 100 mg/kg, ip after 4 hrs; assay type: functional, organism-based; parameters: dose 100 mg/kg
Method in brief: (§4)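 Adult male CF no. 1 albino mice (18-25 g). Test compound suspended in 0.5% methylcellulose and given intraperitoneally at 0.01 mL/g body weight. Maximal electroshock challenge at the stated time. Read-out is the number of animals protected over the number tested; neurotoxicity is scored in parallel.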

[5] = test system: Mus musculus; experiment: Neurotoxicity in CF1 albino mouse at 300 mg/kg, ip after 4 hrs; assay type: toxicity, organism-based; parameters: dose 300 mg/kg, route intraperitoneal; settings: in vivo; method in brief: as §1
[6] = test system: Mus musculus; experiment: Anticonvulsant activity in CF1 albino mouse assessed as protection against scMet-induced seizures at 30 mg/kg, ip after 4 hrs; assay type: functional, organism-based; parameters: dose 30 mg/kg; method in brief: as §3
[7] = test system: Rattus norvegicus; experiment: Anticonvulsant activity in albino Sprague-Dawley rat assessed as protection against scMet-induced seizures at 50 mg/kg, po after 2 hrs; assay type: functional; method in brief: as §2
[8] = test system: Mus musculus; experiment: Anticonvulsant activity in CF1 albino mouse assessed as protection against scMet-induced seizures at 30 mg/kg, ip after 0.5 hrs; assay type: functional, organism-based; parameters: dose 30 mg/kg; method in brief: as §3
[9] = test system: Rattus norvegicus; experiment: Neurotoxicity in albino Sprague-Dawley rat at 50 mg/kg, po; assay type: toxicity, organism-based; parameters: dose 50 mg/kg, route oral; settings: in vivo
Method in brief: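 Neurotoxicity was scored in male Sprague-Dawley albino rats (100-150 g) dosed orally with a suspension in 0.5% methylcellulose. The read-out was the fraction of animals showing neurotoxicity (minimal motor impairment).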

[10] = test system: Mus musculus; experiment: Neurotoxicity in CF1 albino mouse at 30 mg/kg, ip after 4 hrs; assay type: toxicity, organism-based; parameters: dose 30 mg/kg, route intraperitoneal; settings: in vivo; method in brief: as §1
[11] = test system: Rattus norvegicus; experiment: Anticonvulsant activity in albino Sprague-Dawley rat assessed as protection against maximal electroshock-induced seizures at 50 mg/kg, po after 1 hr; assay type: functional
Method in brief: (§5)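 Adult male Sprague-Dawley albino rats (100-150 g) dosed orally with compound suspended in 0.5% methylcellulose (0.04 mL per 10 g). Maximal electroshock challenge at the stated time. Protection is scored in 25% steps as the fraction of animals protected, with neurotoxicity recorded in parallel.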

[12] = test system: Mus musculus; experiment: Anticonvulsant activity in CF1 albino mouse assessed as protection against maximal electroshock-induced seizures at 30 mg/kg, ip after 4 hrs; assay type: functional, organism-based; parameters: dose 30 mg/kg; method in brief: as §4
[13] = test system: Mus musculus; experiment: Anticonvulsant activity in CF1 albino mouse assessed as protection against scMet-induced seizures at 300 mg/kg, ip after 0.5 hrs; assay type: functional, organism-based; parameters: dose 300 mg/kg; method in brief: as §3
[14] = test system: Rattus norvegicus; experiment: Anticonvulsant activity in albino Sprague-Dawley rat assessed as protection against scMet-induced seizures at 50 mg/kg, po after 1 hr; assay type: functional; method in brief: as §2
[15] = test system: Mus musculus; experiment: Neurotoxicity in CF1 albino mouse at 300 mg/kg, ip after 0.5 hrs; assay type: toxicity, organism-based; parameters: dose 300 mg/kg, route intraperitoneal; settings: in vivo; method in brief: as §1
[16] = test system: Rattus norvegicus; experiment: Anticonvulsant activity in albino Sprague-Dawley rat assessed as protection against maximal electroshock-induced seizures at 50 mg/kg, po after 2 hrs; assay type: functional; method in brief: as §5
[17] = test system: Rattus norvegicus; experiment: Anticonvulsant activity in albino Sprague-Dawley rat assessed as protection against maximal electroshock-induced seizures at 50 mg/kg, po after 15 mins; assay type: functional; method in brief: as §5
[18] = test system: Mus musculus; experiment: Anticonvulsant activity in CF1 albino mouse assessed as protection against maximal electroshock-induced seizures at 100 mg/kg, ip after 0.5 hrs; assay type: functional, organism-based; parameters: dose 100 mg/kg; method in brief: as §4
[19] = test system: Rattus norvegicus; experiment: Anticonvulsant activity in albino Sprague-Dawley rat assessed as protection against scMet-induced seizures at 50 mg/kg, po after 4 hrs; assay type: functional; method in brief: as §2
[20] = test system: Mus musculus; experiment: Anticonvulsant activity in CF1 albino mouse assessed as protection against scMet-induced seizures at 100 mg/kg, ip after 0.5 hrs; assay type: functional, organism-based; parameters: dose 100 mg/kg; method in brief: as §3
[21] = test system: Rattus norvegicus; experiment: Anticonvulsant activity in albino Sprague-Dawley rat assessed as protection against maximal electroshock-induced seizures at 50 mg/kg, po after 30 mins; assay type: functional; method in brief: as §5
[22] = test system: Mus musculus; experiment: Anticonvulsant activity in CF1 albino mouse assessed as protection against maximal electroshock-induced seizures at 300 mg/kg, ip after 0.5 hrs; assay type: functional, organism-based; parameters: dose 300 mg/kg; method in brief: as §4
[23] = test system: Mus musculus; experiment: Neurotoxicity in CF1 albino mouse at 100 mg/kg, ip after 4 hrs; assay type: toxicity, organism-based; parameters: dose 100 mg/kg, route intraperitoneal; settings: in vivo; method in brief: as §1
[24] = test system: Mus musculus; experiment: Anticonvulsant activity in CF1 albino mouse assessed as protection against maximal electroshock-induced seizures at 30 mg/kg, ip after 0.5 hrs; assay type: functional, organism-based; parameters: dose 30 mg/kg; method in brief: as §4
[25] = test system: Mus musculus; experiment: Anticonvulsant activity in CF1 albino mouse assessed as protection against maximal electroshock-induced seizures at 300 mg/kg, ip after 4 hrs; assay type: functional, organism-based; parameters: dose 300 mg/kg; method in brief: as §4
[26] = test system: Rattus norvegicus; experiment: Anticonvulsant activity in albino Sprague-Dawley rat assessed as protection against maximal electroshock-induced seizures at 50 mg/kg, po after 4 hrs; assay type: functional, organism-based; parameters: dose 50 mg/kg; method in brief: as §5
[27] = test system: Mus musculus; experiment: Anticonvulsant activity in CF1 albino mouse assessed as protection against scMet-induced seizures at 100 mg/kg, ip after 4 hrs; assay type: functional, organism-based; parameters: dose 100 mg/kg; method in brief: as §3
[28] = test system: Rattus norvegicus; experiment: Anticonvulsant activity in albino Sprague-Dawley rat assessed as protection against scMet-induced seizures at 50 mg/kg, po after 15 mins; assay type: functional; method in brief: as §2
[29] = test system: Mus musculus; experiment: Neurotoxicity in CF1 albino mouse at 100 mg/kg, ip after 0.5 hrs; assay type: toxicity, organism-based; parameters: dose 100 mg/kg, route intraperitoneal; settings: in vivo; method in brief: as §1
[30] = species on record: Rattus norvegicus; experiment: Protective index, ratio of TD50 for albino Sprague-Dawley rat to ED50 for scMet-induced albino Sprague-Dawley rat seizure model; assay type: functional
Method in brief: (§6)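 Protective index is the rat TD50 (minimal motor impairment) divided by the ED50 in the MES or sc pentylenetetrazol test. Male Sprague-Dawley rats were dosed orally in 0.5% methylcellulose, and both values came from probit analysis.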

[31] = species on record: Rattus norvegicus; experiment: Protective index, ratio of TD50 for albino Sprague-Dawley rat to ED50 for maximal electroshock-induced albino Sprague-Dawley rat seizure model; assay type: functional; method in brief: as §6

## CC1(C)C(C)(C)C1(F)C(=O)O
[1]
  Activity: Non-toxic
[2]
  Activity: inactive
[3]
  Activity: Non-toxic
[4]
  Activity: Non-toxic
[5]
  Activity: Non-toxic
[6]
  Activity: Non-toxic
[7]
  Activity: inactive
[8]
  Activity: Non-toxic
[9]
  Activity: Not Active
[10]
  Activity: Non-toxic
[11]
  Activity: inactive
[12]
  Activity: Non-toxic
[13]
  Activity: Toxic
[14]
  Activity: inactive
[15]
  Activity: Toxic
[16]
  Activity: inactive
[17]
  Activity: inactive
[18]
  Activity: Non-toxic
[19]
  Activity: inactive
[20]
  Activity: Non-toxic
[21]
  Activity: inactive
[22]
  Activity: Non-toxic
[23]
  Activity: Non-toxic
[24]
  Activity: Non-toxic
[25]
  Activity: Non-toxic
[26]
  Activity: inactive
[27]
  Activity: Non-toxic

## CC1(C)C(C)(C)C1(C)C(N)=O
[1]
  Activity: Non-toxic
[2]
  Activity: inactive
[3]
  Activity: Non-toxic
[4]
  Activity: Non-toxic
[5]
  Activity: Non-toxic
[28]
  Activity: inactive
[6]
  Activity: Non-toxic
[7]
  Activity: 25%
[8]
  Activity: Non-toxic
[9]
  Activity: Not Active
[10]
  Activity: Non-toxic
[11]
  Activity: inactive
[29]
  Activity: Non-toxic
[12]
  Activity: Non-toxic
[13]
  Activity: Toxic
[14]
  Activity: 25%
[15]
  Activity: Toxic
[16]
  Activity: inactive
[17]
  Activity: inactive
[18]
  Activity: Non-toxic
[19]
  Activity: inactive
[20]
  Activity: Non-toxic
[21]
  Activity: inactive
[22]
  Activity: Toxic
[23]
  Activity: Non-toxic
[24]
  Activity: Non-toxic
[25]
  Activity: Non-toxic
[26]
  Activity: inactive
[27]
  Activity: Non-toxic

## CNC(=O)C1(F)C(C)(C)C1(C)C
[2]
  Activity: inactive
[3]
  Activity: Non-toxic
[4]
  Activity: Non-toxic
[5]
  Activity: Non-toxic
[28]
  Activity: inactive
[6]
  Activity: Non-toxic
[7]
  Activity: inactive
[8]
  Activity: Non-toxic
[9]
  Activity: 100%
[12]
  Activity: Non-toxic
[13]
  Activity: Non-toxic
[14]
  Activity: inactive
[15]
  Activity: Toxic
[18]
  Activity: Non-toxic
[19]
  Activity: inactive
[20]
  Activity: Toxic
[22]
  Activity: Toxic
[23]
  Activity: Non-toxic
[24]
  Activity: Non-toxic
[25]
  Activity: Non-toxic
[27]
  Activity: Non-toxic

## CC1(C)C(C(=O)NC(N)=O)C1(C)C [2,2,3,3-TETRAMETHYLCYCLOPROPANECARBONYLUREA]
[30]
  PI: 5.9
[31]
  PI: 18.5
